Publication PMC2634825 (Molecular pharmaceutics, 2009)
Entries after “also recorded” stand apart in the source; their conditions may differ.

Legend:
[1] = Biodistribution in athymic nude mice bearing MDA-MB-435 breast cancer xenografts; format: in vivo; conditions: mouse; for tissue to tissue ratio at 2 h: female, athymic nu/nu, tumor and muscle, iv, total radioactivity; for tissue uptake at 0.5 h / tissue uptake at 2 h: in vivo; for tissue uptake at 0.5 h: 30 min p.i.; for tissue uptake at 2 h: 120 min p.i.
Method in brief: (§1)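 Female athymic nu/nu mice (4–5 weeks old) received 5 × 10⁶ cells s.c. into both mammary fat pads (MDA-MB-435) or both upper flanks (U87MG) and were used 2–4 weeks later with 0.05–0.4 g tumors. Each got ~2 μCi of HPLC-purified tracer in 0.1 mL saline i.v. via the tail vein. Four mice per time point were killed at 30, 60 and 120 min by pentobarbital overdose. Organs were weighed and γ-counted as %ID/g; T/B values are means ± SD.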

[2] = Biodistribution in athymic nude mice bearing U87MG glioma xenografts; format: in vivo; conditions: mouse; for tissue to tissue ratio at 0.5 h / tissue to tissue ratio at 2 h: female, athymic nu/nu, iv, total radioactivity; for tissue uptake at 0.5 h / tissue uptake at 2 h: in vivo; for tissue uptake at 0.5 h: 30 min p.i.; for tissue uptake at 2 h: 120 min p.i.
Method in brief: as §1

tumor-bearing mouse = assay: Blocking experiment; format: in vivo, mice
Method in brief: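 Tumour-bearing nude mice were given ~2 μCi of the 99mTc-labelled tracer i.v. together with ~350 μg (~14 mg/kg) excess unlabelled cyclic RGD dimer. The blocker was dissolved in the dose solution at 1.75 mg/mL and filtered. Four animals were killed at 1 h p.i. by pentobarbital overdose, and organ %ID/g was compared with unblocked animals at the same time point.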

normal athymic nude mice = assay: Metabolism study; format: in vivo
Method in brief: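 Two normal athymic nude mice per tracer each received 100–120 μCi i.v. via the tail vein. Urine was collected by manual void at 30 and 120 min, mixed with an equal volume of 20% aqueous acetonitrile, centrifuged at 8,000 rpm and filtered (0.20 μ). Feces collected at 2 h were suspended in 2 mL 20% acetonitrile, vortexed and centrifuged.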

[3] = test system: athymic nude mice bearing U87MG glioma xenografts; assay: Biodistribution in athymic nude mice bearing U87MG glioma xenografts; format: in vivo; conditions: over the 2 h study period
Method in brief: as §1

[4] = kidney uptake, MDA-MB-435 model
[5] = muscle uptake, MDA-MB-435 model
[6] = tumor uptake, MDA-MB-435 breast tumor
[7] = blood uptake (blood clearance), U87MG model

| Structure (SMILES) | tissue to tissue ratio at 2 h [1] | tissue uptake at 0.5 h [1, 6] [%ID/g] | tissue uptake at 2 h [1, 6] [%ID/g] | tissue to tissue ratio at 0.5 h ([2]; tumor and liver) | tissue to tissue ratio at 2 h ([2]; tumor and liver) | tissue to tissue ratio at 0.5 h ([2]; tumor and whole blood) | tissue to tissue ratio at 2 h ([2]; tumor and whole blood) | tissue uptake at 0.5 h ([2]; kidney uptake, U87MG model) [%ID/g] | tissue uptake at 2 h ([2]; kidney uptake, U87MG model) [%ID/g] | tissue uptake at 0.5 h ([2]; muscle uptake, U87MG model) [%ID/g] | tissue uptake at 2 h ([2]; muscle uptake, U87MG model) [%ID/g] | tissue uptake at 0.5 h ([2]; tumor uptake, U87MG glioma) [%ID/g] | tissue uptake at 2 h ([2]; tumor uptake, U87MG glioma) [%ID/g] | further results |
| --- | --- | --- | --- | --- | --- | --- | --- | --- | --- | --- | --- | --- | --- | --- |
| N=C(N)NCCC[C@@H]1NC(=O)[C@H](CCCCNC(=O)CCOCCOCCOCCOCCNC(=O)CC[C@H](NC(=O)c2ccc(NN)nc2)C(=O)NCCOCCOCCOCCOCCC(=O)NCCCC[C@@H]2NC(=O)[C@@H](Cc3ccccc3)NC(=O)[C@H](CC(=O)O)NC(=O)CNC(=O)[C@H](CCCNC(=N)N)NC2=O)NC(=O)[C@@H](Cc2ccccc2)NC(=O)[C@H](CC(=O)O)NC(=O)CNC1=O [^99mTc-2PEG4-dimer, [^99mTc(HYNIC-2PEG4-dimer)(tricine)(TPPTS)], metal not drawn] | 6.52 ± 1.72 | 5.2 ± 1.74 | 9.77 ± 2.66 | 2.59 ± 0.45 | 3.33 ± 0.64 | 9.63 ± 1.32 | 29.1 ± 8.54 | 20.8 ± 2.32 | 10.2 ± 1.37 | 2.18 ± 0.37 | 1.27 ± 0.2 | 11.2 ± 1.96 | 8.31 ± 2.31 | tissue uptake at 0.5 h [1, 4]: 14.4 ± 4.09 %ID/g; tissue uptake at 2 h [1, 4]: 13.8 ± 5.36 %ID/g; tissue uptake at 0.5 h ([1]; liver uptake, MDA-MB-435 model): 2.97 ± 0.63 %ID/g; tissue uptake at 2 h ([1]; liver uptake, MDA-MB-435 model): 3.27 ± 1.09 %ID/g; tissue uptake at 0.5 h [1, 5]: 1.76 ± 0.56 %ID/g; tissue uptake at 2 h [1, 5]: 1.51 ± 0.35 %ID/g; uptake in the blood and kidneys in the presence of E[c(RGDfK)]2 (tumor-bearing mouse; 60 min p.i., versus without blocking agent): comparable; tumor uptake on co-injection of excess E[c(RGDfK)]2 (tumor-bearing mouse; result in words): partially blocked; metabolic stability during excretion from renal and hepatobiliary routes (normal athymic nude mice; urine and feces over 2 h): high metabolic stability; also recorded: remained intact; also recorded: very high metabolic stability |
| N=C(N)NCCC[C@@H]1NC(=O)[C@H](CCCCNC(=O)CC[C@H](NC(=O)CCOCCOCCOCCOCCNC(=O)c2ccc(NN)nc2)C(=O)NCCCC[C@@H]2NC(=O)[C@@H](Cc3ccccc3)NC(=O)[C@H](CC(=O)O)NC(=O)CNC(=O)[C@H](CCCNC(=N)N)NC2=O)NC(=O)[C@@H](Cc2ccccc2)NC(=O)[C@H](CC(=O)O)NC(=O)CNC1=O [^99mTc-PEG4-dimer, [^99mTc(HYNIC-PEG4-dimer)(tricine)(TPPTS)], metal not drawn, reference compound] | 2.91 ± 0.6 | 3.49 ± 0.62 | 3.82 ± 0.54 | – | – | – | – | – | – | – | – | – | – | – |
| N=C(N)NCCC[C@@H]1NC(=O)[C@H](CCCCNC(=O)CCOCCOCCOCCOCCNC(=O)CC[C@H](NC(=O)CCOCCOCCOCCOCCNC(=O)c2ccc(NN)nc2)C(=O)NCCOCCOCCOCCOCCC(=O)NCCCC[C@@H]2NC(=O)[C@@H](Cc3ccccc3)NC(=O)[C@H](CC(=O)O)NC(=O)CNC(=O)[C@H](CCCNC(=N)N)NC2=O)NC(=O)[C@@H](Cc2ccccc2)NC(=O)[C@H](CC(=O)O)NC(=O)CNC1=O [^99mTc-3PEG4-dimer, [^99mTc(HYNIC-3PEG4-dimer)(tricine)(TPPTS)], metal not drawn] | – | – | – | 2.13 ± 0.87 | 3.49 ± 1.64 | 6.72 ± 2.88 | 48.8 ± 18.7 | 17.6 ± 0.73 | 9.89 ± 1.2 | 1.45 ± 0.2 | 1 ± 0.22 | 8.17 ± 0.68 | 9.74 ± 3.22 | tissue uptake at 0.5 h [2, 7]: 1.02 ± 0.22 %ID/g; tissue uptake at 2 h [2, 7]: 0.17 ± 0.02 %ID/g; tissue uptake at 0.5 h ([2]; liver uptake, U87MG model): 3.14 ± 0.18 %ID/g; tissue uptake at 2 h ([2]; liver uptake, U87MG model): 2.92 ± 0.77 %ID/g; tissue uptake at 2 h ([2]; tumor uptake, U87MG glioma, tumor size 0.5 g – 1.6 g or 500 – 1700 mm^3): 4 to 6 %ID/g; tissue uptake at 2 h ([2]; tumor uptake, U87MG glioma, tumor size <0.05 g or <50 mm^3): 2 to 4 %ID/g; glioma uptake relative to ^99mTc-PEG4-monomer [3]: ~3 ×; metabolism during excretion from the hepatobiliary route (normal athymic nude mice; feces at 120 min p.i.): ~ 30%; metabolic stability during excretion from the renal route (normal athymic nude mice; urine at 30 and 120 min p.i.): remained intact |
